Results on 19 compounds are retold here after ChEMBL document CHEMBL1157867, “Synthesis of substituted acridinyl pyrazoline derivatives and their evaluation for anti-inflammatory activity” (Eur J Med Chem, 2010).

In series [1] the test system is Rattus norvegicus. Nature of the series: Antiinflammatory activity in Charles Foster albino rat assessed as carrageenan-induced paw edema at 50 mg/kg, po administered 1 hr before carrageenan challenge measured after 3 hrs relative to control. The series is classed as functional. The procedure, abridged:
(§1)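 Charles-Foster albino rats of either sex, pregnant females excluded, 70–95 days old, 120–175 g, food and water ad libitum. Groups of six. Compounds in propylene glycol given orally 1 h before 0.05 mL of 1% carrageenan in 0.9% saline, injected under the plantar aponeurosis of the right hind paw. Paw volume read by plethysmometer before and 3 h after injection. Inhibition (%) = (1 − Vt/Vc) × 100.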

Series [2] has as its system Mus musculus. Nature of the series: Analgesic activity in albino mouse assessed as decrease in acetic acid-induced writhing at 50 mg/kg, ip administered 30 mins before acetic acid challenge measured after 1 hr relative to control. In kind it is functional. Also noted: scale not given: the % may be the effect or the level left. The conditions noted are these: route intraperitoneal. The procedure, abridged:
(§2)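 Mice of 15–25 g; compounds dissolved in propylene glycol. Acetic acid 0.5%, 0.25 mL/mouse, injected intraperitoneally 30 min after dosing. Mean number of writhes per group counted, and percent decrease versus control calculated after 60 min.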

The nature of series [3]: Toxicity in ip dosed albino mouse. In kind it is organism-based. The conditions noted are these: in vivo, read-out: ALD50. The procedure, abridged:
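Acute lethal dose (ALD50) determined in albino mice of 15–25 g, given food pellets and water ad libitum. Compounds were dissolved in propylene glycol. The procedure followed a previously published method.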

Series [4] concerns Rattus norvegicus. The series can be described thus: Antiinflammatory activity in Charles Foster albino rat assessed as carrageenan-induced paw edema at 100 mg/kg, po administered 1 hr before carrageenan challenge measured after 3 hrs relative to control. The series is classed as functional. The essentials: as §1
Series [5] has as its system Rattus norvegicus. Nature of the series: Antiinflammatory activity in Charles Foster albino rat assessed as carrageenan-induced paw edema at 25 mg/kg, po administered 1 hr before carrageenan challenge measured after 3 hrs relative to control. In kind it is functional. The essentials: as §1
Series [6] has as its system Mus musculus. The series can be described thus: Analgesic activity in albino mouse assessed as decrease in acetic acid-induced writhing at 100 mg/kg, ip administered 30 mins before acetic acid challenge measured after 1 hr relative to control. The series is classed as functional. Further details: scale not given: the % may be the effect or the level left. The conditions noted are these: route intraperitoneal. The essentials:
as §2

For series [7], the system named is Mus musculus. Nature of the series: Analgesic activity in albino mouse assessed as decrease in acetic acid-induced writhing at 25 mg/kg, ip administered 30 mins before acetic acid challenge measured after 1 hr relative to control. The conditions noted are these: route intraperitoneal. Also noted: scale not given: the % may be the effect or the level left. In kind it is functional. The essentials: as §2

Consider `O=C1CC(CSc2nnc(-c3ccncc3)o2)=NN1c1c2ccccc2nc2ccccc12`, for which the Activity in the series on Rattus norvegicus [1] was 24.1%; with Mus musculus [2] it was 25.9%. The LD50 in series [3] is greater than 1000 mg/kg.

As to `O=C1CC(CSc2nnc(-c3ccncc3)o2)=NN1c1c2ccccc2nc2ccc(Br)cc12`, the Activity was determined as 31.5% in the series on Rattus norvegicus [1] and 28.8% in the series on Mus musculus [2]. For the same compound, the LD50 in series [3] was greater than 1000 mg/kg.

`COc1cc(Cl)c2nc3ccccc3c(N3N=C(CBr)CC3=O)c2c1`: the Activity with Rattus norvegicus [1] is given as 18.6%; in the series on Mus musculus [2], 16.3%. Further, the LD50 in series [3] is greater than 1000 mg/kg.

Turning to `CCCCC1C(=O)N(c2ccccc2)N(c2ccccc2)C1=O` [PHENYLBUTAZONE], the Activity came to 63.4% in the series with Rattus norvegicus [4], 31.4% with Rattus norvegicus [5], 42.6% with Mus musculus [6] and 31% in the series with Mus musculus [7].

Turning to `COc1ccc2nc3ccccc3c(N3N=C(CBr)CC3=O)c2c1`, the Activity is recorded as 13.5% in the series with Rattus norvegicus [1] and 15.9% with Mus musculus [2]. For the same compound, in series [3], the LD50 is greater than 1000 mg/kg.

With `O=C1CC(CBr)=NN1c1c2ccccc2nc2ccccc12`, the Activity with Rattus norvegicus [1] was 12.8%; with Mus musculus [2] it was 13.2%. In addition, the LD50 in series [3] is greater than 1000 mg/kg.

Turning to `O=C1CC(CSc2nnc(-c3ccncc3)o2)=NN1c1c2ccccc2nc2ccc(Cl)cc12`, the Activity came to 27.2% in the series with Rattus norvegicus [1] and 30.6% in the series on Mus musculus [2]. The LD50 in series [3] is greater than 1000 mg/kg.

In the case of `CC1=NN(c2c3ccccc3nc3ccc(Cl)cc23)C(=O)C1`, the results for the Activity in the series on Rattus norvegicus [1] and with Mus musculus [2] were 13.5% and 12.6%, respectively. Also, the LD50 in series [3] is greater than 1000 mg/kg.

With `CC(=O)Oc1ccccc1C(=O)O` [ASPIRIN], the Activity in the series with Rattus norvegicus [4] came to 60.8%; in the series on Rattus norvegicus [5] it was 30.25%; with Mus musculus [6], 59.3%; in the series on Mus musculus [7], 30.2%.

As to `COc1ccc2nc3ccccc3c(N3N=C(CSc4nnc(-c5ccncc5)o4)CC3=O)c2c1`, the Activity with Rattus norvegicus [1] stood at 31.2%; in the series with Mus musculus [2] it was 29.7%. Further, in series [3], the LD50 is greater than 1000 mg/kg.

Consider `COc1ccc2nc3ccccc3c(N3N=C(C)CC3=O)c2c1`, for which the Activity in the series with Rattus norvegicus [1] is listed as 11.5%; with Mus musculus [2] it was 10.8%. The LD50 in series [3] is greater than 1000 mg/kg.

Regarding `COc1cc(Cl)c2nc3ccccc3c(N3N=C(C)CC3=O)c2c1`, the Activity amounted to 14.4% in the series on Rattus norvegicus [1] and 13.4% in the series with Mus musculus [2]. Also, the LD50 in series [3] was greater than 1000 mg/kg.

For `O=C1CC(CSc2nnc(-c3ccncc3)o2)=NN1c1c2ccccc2nc2c(Cl)cc(Cl)cc12`, the Activity turned out to be 40.8% with Rattus norvegicus [1]; 32.1% in the series on Rattus norvegicus [5]; 33.5% in the series with Mus musculus [2]; 42.4% with Mus musculus [6]; 30.6% with Mus musculus [7]. In addition, the LD50 in series [3] is greater than 1000 mg/kg.

For `CC1=NN(c2c3ccccc3nc3ccccc23)C(=O)C1`, the Activity in the series with Rattus norvegicus [1] was 10.8%; with Mus musculus [2] it was 8.6%. For the same compound, in series [3], the LD50 was greater than 1000 mg/kg.

As to `CC1=NN(c2c3ccccc3nc3c(Cl)cc(Cl)cc23)C(=O)C1`, the Activity came out at 17.6% in the series on Rattus norvegicus [1] and 14.7% with Mus musculus [2]. Further, in series [3], the LD50 is greater than 1000 mg/kg.

Consider `O=C1CC(CBr)=NN1c1c2ccccc2nc2c(Cl)cc(Cl)cc12`, for which the Activity is listed as 20.7% in the series on Rattus norvegicus [1] and 18.6% with Mus musculus [2]. Moreover, in series [3], the LD50 was greater than 1000 mg/kg.

On to `O=C1CC(CBr)=NN1c1c2ccccc2nc2ccc(Cl)cc12`, for which the Activity was 15.9% in the series on Rattus norvegicus [1] and 16.4% in the series on Mus musculus [2]. Moreover, the LD50 in series [3] was greater than 1000 mg/kg.

As to `O=C1CC(CBr)=NN1c1c2ccccc2nc2ccc(Br)cc12`, the Activity is 17.1% with Rattus norvegicus [1] and 13.6% in the series with Mus musculus [2]. The LD50 in series [3] was greater than 1000 mg/kg.

Consider `CC1=NN(c2c3ccccc3nc3ccc(Br)cc23)C(=O)C1`, for which the Activity in the series with Rattus norvegicus [1] stood at 12.6%; in the series with Mus musculus [2], 12.9%. In series [3], the LD50 is greater than 1000 mg/kg.
